Experimental data reported in ChEMBL document CHEMBL3400023, “Synthesis and evaluation of novel amide amino-β-lactam derivatives as cholesterol absorption inhibitors” (Bioorg Med Chem, 2015).

Legend:
[1] = target: T1, NPC1-like intracellular cholesterol transporter 1 (Homo sapiens) (UniProt Q9UHC9); assay: Inhibition of human NPC1L1 transfected in MDCK2 cells assessed as [3H]cholesterol uptake at 60 uM after 1 hr by liquid scintillation counting analysis; assay type: cell-based; conditions: MDCK-II
T1 sequence (whole entry): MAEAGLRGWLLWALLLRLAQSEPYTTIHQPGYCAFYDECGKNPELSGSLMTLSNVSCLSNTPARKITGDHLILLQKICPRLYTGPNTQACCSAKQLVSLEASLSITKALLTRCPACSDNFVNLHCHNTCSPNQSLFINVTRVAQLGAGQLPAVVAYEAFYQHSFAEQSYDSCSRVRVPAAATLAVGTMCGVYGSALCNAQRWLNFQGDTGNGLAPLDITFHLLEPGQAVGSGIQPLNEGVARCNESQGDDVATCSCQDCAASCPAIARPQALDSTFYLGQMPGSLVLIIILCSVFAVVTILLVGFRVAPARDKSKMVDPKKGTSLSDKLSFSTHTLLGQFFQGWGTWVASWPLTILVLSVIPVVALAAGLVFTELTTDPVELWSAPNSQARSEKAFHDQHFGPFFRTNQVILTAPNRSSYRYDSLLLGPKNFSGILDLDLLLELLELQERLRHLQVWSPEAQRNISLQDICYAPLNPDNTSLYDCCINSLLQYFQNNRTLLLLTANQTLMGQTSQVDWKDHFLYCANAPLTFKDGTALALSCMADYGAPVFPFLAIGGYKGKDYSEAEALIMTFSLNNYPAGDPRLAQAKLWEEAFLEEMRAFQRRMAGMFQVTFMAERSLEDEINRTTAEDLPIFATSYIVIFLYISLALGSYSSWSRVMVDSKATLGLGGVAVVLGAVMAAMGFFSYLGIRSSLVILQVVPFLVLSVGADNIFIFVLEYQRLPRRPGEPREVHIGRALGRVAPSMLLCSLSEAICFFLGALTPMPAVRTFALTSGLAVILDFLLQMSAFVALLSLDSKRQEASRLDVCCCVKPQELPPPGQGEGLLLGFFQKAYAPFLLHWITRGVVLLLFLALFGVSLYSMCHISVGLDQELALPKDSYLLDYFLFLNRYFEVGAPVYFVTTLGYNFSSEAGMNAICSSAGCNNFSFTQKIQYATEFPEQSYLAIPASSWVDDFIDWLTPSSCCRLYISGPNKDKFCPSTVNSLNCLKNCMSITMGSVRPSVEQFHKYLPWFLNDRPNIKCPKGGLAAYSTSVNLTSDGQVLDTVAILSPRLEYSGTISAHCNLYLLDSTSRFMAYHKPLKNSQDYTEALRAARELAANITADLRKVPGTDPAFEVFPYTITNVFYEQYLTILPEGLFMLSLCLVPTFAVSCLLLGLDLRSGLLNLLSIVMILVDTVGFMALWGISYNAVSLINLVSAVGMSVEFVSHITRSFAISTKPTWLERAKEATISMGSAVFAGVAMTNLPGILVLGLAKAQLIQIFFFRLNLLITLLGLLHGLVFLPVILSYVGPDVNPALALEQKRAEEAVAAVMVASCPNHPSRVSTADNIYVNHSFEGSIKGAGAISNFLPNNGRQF
Outline: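 hNPC1L1/MDCKII cells were seeded in DMEM with 5% LPDS 24 h before treatment, then PBS-washed. Cells were exposed for 1 h to micellar medium carrying [3H]cholesterol (0.18 μCi/mL) plus compound (0–200 μM). They were washed with ice-cold 0.2% fatty acid-free BSA and lysed, and lysate counted by scintillation. Counts were normalised to protein (CPM/mg) and expressed as % inhibition versus untreated cells. Duplicates, three independent experiments.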

[2] = Cytotoxicity against MDCK2 cells dosed with micelles after 1 hr; set-up: species or system Canis lupus familiaris; conditions: dog, mdck-ii
Outline: (§1)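 MDCKII cells (wild type or stably expressing hNPC1L1, G418-maintained) seeded at 2 × 10^5 cells/mL 24 h ahead in DMEM/10% FCS. Cells exposed for 1 h, then viability read by MTT assay.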

[3] = Cytotoxicity against MDCK2 cells expressing human NPC1L1 dosed with micelles after 1 hr; set-up: species or system Canis lupus familiaris; conditions: dog, mdck-ii; outline: as §1

| inhibition [1] | Compound | Activity [2] | Activity [3] |
| --- | --- | --- | --- |
| 60% | O=C(N[C@H]1C(=O)N(c2ccc(F)cc2)[C@@H]1c1ccc(O)cc1)c1ccccc1 | Non-toxic | Non-toxic |
| 60% | O=C(N[C@H]1C(=O)N(c2ccc(F)cc2)[C@@H]1c1ccc(O)cc1)c1ccc(F)cc1 | Non-toxic | Non-toxic |
| 40% | O=C1[C@H](CC[C@H](O)c2ccc(F)cc2)[C@@H](c2ccc(O)cc2)N1c1ccc(F)cc1 [EZETIMIBE] | Non-toxic | Non-toxic |
|  | O=C(/C=C/c1ccc(F)cc1)N[C@H]1C(=O)N(c2ccc(F)cc2)[C@@H]1c1ccc(O)cc1 | Non-toxic | Non-toxic |
|  | O=C(Cc1ccc(F)cc1)N[C@H]1C(=O)N(c2ccc(F)cc2)[C@@H]1c1ccc(O)cc1 | Non-toxic | Non-toxic |
|  | O=C(/C=C/c1ccccc1)N[C@H]1C(=O)N(c2ccc(F)cc2)[C@@H]1c1ccc(O)cc1 | Non-toxic | Non-toxic |
|  | O=C(Cc1ccccc1)N[C@H]1C(=O)N(c2ccc(F)cc2)[C@@H]1c1ccc(O)cc1 | Non-toxic | Non-toxic |
